Reference: PubChem BioAssay
Records with an inconclusive call do not appear. Calls of active or inactive are those of the source.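 Rule for the calls, unless noted: active = growth inhibition above 25% in both replicates, a cutoff set 3 SD above the mean; inconclusive = above 25% in only one replicate; inactive = the rest.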

Legend:
[1] = OD615 S. cerevisiae growth inhibition, permissive medium, pilot counter-assay, permissive growth control for S. cerevisiae lifespan shortening project (AID 705); conditions: OD615, 24 h, at 10 µM, stronger effect = higher value
Procedure, shortened: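 System: S. cerevisiae with engineered DeaD lifespan system. Medium: SC raffinose/galactose permissive medium. Doses: single compound dose of 10 µM, 0.25% DMSO final. Schedule: 24 h exposure, 30 °C. Measured by: OD615 turbidity read. Read-out: growth inhibition.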

[2] = Restrictive medium S. cerevisiae growth inhibition, OD615, pilot screen of yeast lifespan reduction project, restrictive growth control (AID 706;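 active = growth inhibition above a set limit, 3 SD over mean compound inhibition, in both replicates, cut at about 43% in these data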;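 note: modified DeaD lifespan yeast strain shifted to restrictive glucose medium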); conditions: OD615, 48 h, at 10 µM, stronger effect = higher value
Procedure, shortened: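 Assay system – genetically modified Saccharomyces cerevisiae, DeaD replicative lifespan assay strain · Medium – CSMM-D glucose medium · Doses – 10 µM compound, 0.25% DMSO · Times – 4 h pre-incubation, 48 h exposure at 30 °C · Signal – optical density at 615 nm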

[3] = viability gain of MRP-1-high H69AR cells under doxorubicin, pilot screen, MRP-1 activator project, CellTiter-Glo, duplicate (AID 807;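 active = viability increase at or above a cutoff of the median across tested compounds plus 3 SD, cut at about 8.5% in these data, passing the limit was not always enough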;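 note: compound pretreatment 18-22 h then 72 h combined with doxorubicin; 0% = doxorubicin alone and 100% = vehicle without doxorubicin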); conditions: H69AR viability with doxorubicin, CellTiter-Glo luminescence; at 10 µM; stronger effect = higher value
[4] = growth suppression of beta-catenin knockout HCT116, pilot screen, human colon tumor cells (AID 823;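 active = cell viability at or below a set limit in both duplicate runs, the limit being the all-compound median minus 4 SD, cut at about 23% in these data, passing the limit was not always enough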;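 note: 0% = wells killed by 20 µM Hyamine and 100% = untreated DMSO cell wells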); conditions: CellTiter-Glo, 60 h, at 10 µM, stronger effect = lower value
[5] = inhibitors of the yeast RAM network, pilot screen, dse1pr::URA3 reporter, 5-FOA selection (AID 869;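 active = inhibition over a set limit, the all-compound mean plus 3 SD, in both replicate runs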;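 note: 0% = DMSO wells with no growth and 100% = 10 µM 1-NA-PP1 with full growth; RAM network block rescues cells from 5-FOA so hits raise OD615 growth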); conditions: S. cerevisiae dse1pr::URA3 5-FOA growth, OD615, 2 d; at 10 µM; stronger effect = higher value; strain carries analog-sensitive mutant Cbk1 kinase
[6] = RAM signaling pathway blockade in yeast – S. cerevisiae, Pdr1DBD-CYC8 efflux-inhibited sensitized strain, primary screen (AID 1298;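 active = RAM network inhibition above 8.4% in each of two replicates, 3 SD over the compound average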;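 note: 0% = DMSO untreated cells without growth and 100% = 10 µM 1-NA-PP1 full growth; higher means more yeast growth rescued from 5-FOA killing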); conditions: S. cerevisiae cbk1-as DSE1-URA3 strain, 5-FOA growth OD615, 2 d; at 50 µM; stronger effect = higher value
[7] = growth suppression of PTEN-deleted HCT116, pilot screen, cell-based, HCT116 clonal line, CellTiter-Glo (AID 824;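 active = viability at or below 27.92% in each of two runs, the all-compound median minus 4 SD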;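 note: 0% = 20 µM Hyamine control and 100% = vehicle cell control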); conditions: 60 h, at 10 µM, stronger effect = lower value

CCCn1c(CNC(=O)Cc2ccccc2)nc2ccccc21
inactive: growth inhibition [1] 4.79% | growth inhibition [2] 4.86% | viability increase [3] -0.37% | viability [4] 106% | inhibition [5] 2.26% | RAM network inhibition [6] 2.59%

COc1ccc(OC)c2[nH]c(=O)c(CCNC(=O)c3cc4ccccc4o3)cc12
inactive: growth inhibition [1] -6.5% | growth inhibition [2] -3.6% | viability increase [3] 2.38% | viability [4] 87.8% | viability [7] 94.7% | inhibition [5] 0.6% | RAM network inhibition [6] 7.96%

Cc1c(N=c2c(=O)c3ccccc3c2=O)c(=O)n(-c2ccccc2)n1C
inactive: growth inhibition [1] -15.7% | growth inhibition [2] -8.74% | viability increase [3] -4.43% | viability [4] 95.2% | viability [7] 95.3% | inhibition [5] 4.17% | RAM network inhibition [6] 3.66%

COc1ccc(NC(=O)Nc2nnc(N3CCCCC3C)s2)cc1OC (stereo not given)
inactive: growth inhibition [1] -5.21% | growth inhibition [2] -10.4% | viability increase [3] -1.91% | viability [4] 99.2% | viability [7] 97.4% | inhibition [5] 2.48% | RAM network inhibition [6] 3.85%

COc1ccc(S(=O)(=O)Nc2cc(Cl)ccc2OC)cc1
inactive: growth inhibition [1] -12.3% | growth inhibition [2] -21.9% | viability increase [3] -6.67% | inhibition [5] 0.78% | RAM network inhibition [6] 6.09%
active: viability [4] 16.5% | viability [7] 17.1%

O=C1CCCC2=C1C1(O)C(=O)c3ccccc3C1(O)O2 (stereo not given)
inactive: growth inhibition [1] -7.89% | growth inhibition [2] -16% | viability increase [3] -4.62% | viability [4] 89.4% | viability [7] 88.7% | inhibition [5] 1.28% | RAM network inhibition [6] 1.91%

CN(Cc1ccccc1)c1nnc(N)s1
inactive: growth inhibition [1] 0.13% | growth inhibition [2] -3.49% | viability increase [3] -2% | viability [4] 105% | viability [7] 102% | inhibition [5] 0.935% | RAM network inhibition [6] 2.5%

CC(=O)Nc1ccccc1NC(=O)C(F)(F)F
inactive: growth inhibition [1] -14.2% | growth inhibition [2] -5% | viability increase [3] -1.16% | viability [4] 101% | viability [7] 108% | inhibition [5] 1.51% | RAM network inhibition [6] 0.88%

CNC(=O)c1c[nH]n2c(=O)c(Cc3ccccc3F)c(C)nc12
inactive: growth inhibition [1] -2.95% | growth inhibition [2] -3.94% | viability increase [3] -0.89% | viability [4] 87.7% | viability [7] 91.6% | inhibition [5] 1.17% | RAM network inhibition [6] 3.18%

CCOC(=O)c1cc(-c2ccc(C)o2)nn1CCC#N
inactive: growth inhibition [1] -6.98% | growth inhibition [2] 4.24% | viability increase [3] 0.21% | viability [4] 101% | viability [7] 102% | inhibition [5] 0.86% | RAM network inhibition [6] 3.69%

CCOC(=O)C1CCCN(C(=O)C2CCN(c3nnc(-n4cccc4)s3)CC2)C1 (stereo not given)
inactive: growth inhibition [1] 5.27% | growth inhibition [2] 2.6% | viability increase [3] -2.17% | viability [4] 98.5% | viability [7] 90.8% | inhibition [5] 1.1% | RAM network inhibition [6] 2.55%

Cn1c(C(=O)N2CCN(c3ncccn3)CC2)cc2c(=O)n(C)c3ccccc3c21
inactive: growth inhibition [1] 6.33% | growth inhibition [2] 8.57% | viability increase [3] 2.83% | viability [4] 105% | viability [7] 97.2% | inhibition [5] 1.92% | RAM network inhibition [6] -0.01%

COC(=O)c1sc2nc3c(cc2c1N)COC(C)(C)C3
inactive: growth inhibition [1] -6.75% | growth inhibition [2] -7.37% | viability increase [3] -1.54% | viability [4] 101% | viability [7] 94.1% | inhibition [5] 1.19% | RAM network inhibition [6] 3.17%

CC1CCN(C(=O)CSc2nc(N)c3c4c(sc3n2)CN(C)CC4)CC1
inactive: growth inhibition [1] -10.2% | growth inhibition [2] 12.6% | viability increase [3] -3.86% | viability [4] 102% | inhibition [5] 0.905% | RAM network inhibition [6] 2.24%

CCOC(=O)N1CCN(C(=O)c2cc3cc(Br)ccc3oc2=O)CC1
inactive: growth inhibition [1] -3.99% | growth inhibition [2] -17.6% | viability increase [3] -3.3% | viability [4] 94.9% | viability [7] 89.7% | inhibition [5] 0.665% | RAM network inhibition [6] -1.94%

O=C(NCc1ccccn1)c1nnc(Cc2ccc(Cl)cc2)o1
inactive: growth inhibition [1] -1.48% | growth inhibition [2] 2.66% | viability increase [3] 1.55% | viability [4] 108% | viability [7] 103% | inhibition [5] 0.515% | RAM network inhibition [6] -1.46%

COc1cc(OC)cc(C(=O)Nc2cc(NC(=O)c3ccco3)ccc2OC)c1
inactive: growth inhibition [1] -15.4% | growth inhibition [2] 3.21% | viability increase [3] -5.63% | viability [4] 88.8% | inhibition [5] 1.21% | RAM network inhibition [6] 2.66%

Cc1c(Cl)cccc1NC(=O)CCN1CCCC(C)C1 (stereo not given)
inactive: growth inhibition [1] -12.9% | growth inhibition [2] 3.83% | viability increase [3] -3.58% | viability [4] 94.7% | inhibition [5] 2.28% | RAM network inhibition [6] 3.43%

Cc1cccc(Nc2ncnc3nc[nH]c23)c1C
inactive: growth inhibition [1] -10.5% | growth inhibition [2] -8.69% | viability increase [3] -1.75% | viability [4] 103% | viability [7] 103% | inhibition [5] 2.98% | RAM network inhibition [6] 4.52%

COc1ccc(NC(=O)C(c2ccc(OC)cc2)N(C)C(=O)c2cnccn2)cc1 (stereo not given)
inactive: growth inhibition [1] 9.44% | growth inhibition [2] 2.07% | viability increase [3] -2.29% | viability [4] 101% | inhibition [5] 2.52% | RAM network inhibition [6] 1.4%

CCOc1ccc(N(CC(=O)NC2CCCCCC2)S(=O)(=O)c2c(C)noc2C)cc1
inactive: growth inhibition [1] -4.29% | growth inhibition [2] -1.42% | viability increase [3] -6.44% | viability [4] 44.8% | inhibition [5] 3.02% | RAM network inhibition [6] 5.55%

COc1ccc(N2CCN(C(=O)Cn3c(=O)[nH]c4ccsc4c3=O)CC2)cc1
inactive: growth inhibition [1] -15.3% | growth inhibition [2] -12.4% | viability increase [3] -3.44% | viability [4] 99.7% | inhibition [5] 0.99% | RAM network inhibition [6] 3.59%

Cc1ccc(Cc2cnc(N)s2)o1
inactive: growth inhibition [1] -11.3% | growth inhibition [2] 10.1% | viability increase [3] -5.06% | viability [4] 75.9% | inhibition [5] 2.06% | RAM network inhibition [6] 5.71%

COc1ccc(N2C(=O)C3CCCN3C2c2ccc(C)cc2)cc1 (stereo not given)
inactive: growth inhibition [1] -2.01% | growth inhibition [2] 2.53% | viability increase [3] -1.95% | viability [4] 97.6% | viability [7] 99.2% | inhibition [5] 1.94% | RAM network inhibition [6] -1.51%

O=C(c1cc(C2CC2)on1)N1CCOCC1
inactive: growth inhibition [1] -4.11% | growth inhibition [2] -0.575% | viability increase [3] 0.15% | viability [4] 96% | viability [7] 98.7% | inhibition [5] 1.57% | RAM network inhibition [6] 2.93%

Cc1cc(C)c(C#N)c(=N)o1
inactive: growth inhibition [1] 23.3% | growth inhibition [2] 20.7% | viability increase [3] -3.83% | viability [4] 87.2% | inhibition [5] 1.2% | RAM network inhibition [6] 8.54%

N#Cc1c(N)nc2c(c1-c1ccc3c(c1)OCO3)CCCCCC2
inactive: growth inhibition [1] -18% | growth inhibition [2] -4.1% | viability increase [3] -5.55% | viability [4] 84.8% | inhibition [5] 2.68% | RAM network inhibition [6] 6.96%

CCc1ccc(Nc2cc(C)nc3nc(C)nn23)cc1
inactive: growth inhibition [1] -16.8% | growth inhibition [2] -7.12% | viability increase [3] -4.04% | viability [4] 96.8% | viability [7] 96% | inhibition [5] 1.99% | RAM network inhibition [6] 4.01%

COC1CCCCC1NS(=O)(=O)c1ccc(Cl)cc1 (stereo not given)
inactive: growth inhibition [1] 1.43% | growth inhibition [2] 2.45% | viability increase [3] -1.67% | viability [4] 93.3% | viability [7] 99.6% | inhibition [5] -0.11% | RAM network inhibition [6] -1.18%

Cc1ccc(-c2nc(=S)c3c(n2Cc2ccco2)CC(C)(C)OC3)cc1
inactive: growth inhibition [1] -13.2% | growth inhibition [2] 2.99% | viability increase [3] -2.16% | viability [4] 69.2% | inhibition [5] -0.945% | RAM network inhibition [6] 3.44%

Cc1onc(-c2ccccc2)c1C(=O)NC(C)C
inactive: growth inhibition [1] -11.8% | growth inhibition [2] -8.11% | viability increase [3] 0.11% | viability [4] 105% | viability [7] 98.8% | inhibition [5] 0.105% | RAM network inhibition [6] 3.45%

O=C1CC(c2ccccc2)n2nc(N3C(=O)CCC3=O)nc2N1 (stereo not given)
inactive: growth inhibition [1] -8.97% | growth inhibition [2] 1.75% | viability increase [3] -0.15% | viability [4] 97.9% | inhibition [5] 1.32% | RAM network inhibition [6] 3.53%

CCOC(=O)C1CCN(CCC(=O)Nc2cccc(Cl)c2C)CC1
inactive: growth inhibition [1] -11.2% | growth inhibition [2] -0.95% | viability increase [3] -2.59% | viability [4] 94.6% | inhibition [5] 1.46% | RAM network inhibition [6] 2.35%

CC(=O)c1ccc(OCC(O)CN2CCC(C)CC2)cc1 (stereo not given)
inactive: growth inhibition [1] -0.26% | growth inhibition [2] 9.25% | viability increase [3] -0.16% | viability [4] 101% | viability [7] 101% | inhibition [5] 0.54% | RAM network inhibition [6] -2.94%

Cc1nnc(Sc2nc3c(c(=O)[nH]c(=O)n3C)n2CCc2ccccc2)s1
inactive: growth inhibition [1] -17.6% | growth inhibition [2] -13.6% | viability increase [3] -0.89% | viability [4] 102% | viability [7] 100% | inhibition [5] 0.16% | RAM network inhibition [6] 8.3%

CCOC(=O)C1=C(C)Nc2nc(C)nn2C1c1ccc(OCC)c(OC)c1 (stereo not given)
inactive: growth inhibition [1] -8.05% | growth inhibition [2] -3.29% | viability increase [3] -4.07% | viability [4] 101% | viability [7] 99% | inhibition [5] 1.44% | RAM network inhibition [6] 0.63%

CCOC(=O)N1CCN(c2nc(SC)nc3sc4c(c23)CC(C)(C)OC4)CC1
inactive: growth inhibition [1] 2.38% | growth inhibition [2] -0.985% | viability increase [3] -5.82% | viability [4] 87.5% | inhibition [5] 0.54% | RAM network inhibition [6] 9.5%
